From publication PMC9394215 (Journal for Immunotherapy of Cancer, 2022)
Where two headings read alike, the source gives them in different places.

Assays:
human PBMCs = experiment: HPLC assay of ATPase activity; type: cell-based; details: ceritinib 50 µM and higher; 1 µM eATP
In short: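 PBMCs were isolated from buffy coats by density gradient. Cells (2×10^5) were pretreated with test compound (1, 10, 50, 100 µM) for 15 min at 37°C, then given 1 µM eATP (ATPase) or eAMP (AMPase) for 30 min at 37°C. Cells were removed and supernatants 10 kDa-filtered. Etheno-nucleotides were quantified by reversed-phase C8 HPLC (phosphate pH 6.0/methanol gradient; fluorescence 230/410 nm) against standards; singlets, n=2–3.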

[1] = cited from earlier work
Membrane-bound CD73 = molecular target: T1, Membrane-bound CD73 (Homo sapiens, UniProt P21589); experiment: Membrane-bound CD73 inhibition; type: biochemical
T1 sequence (P21589 27-574): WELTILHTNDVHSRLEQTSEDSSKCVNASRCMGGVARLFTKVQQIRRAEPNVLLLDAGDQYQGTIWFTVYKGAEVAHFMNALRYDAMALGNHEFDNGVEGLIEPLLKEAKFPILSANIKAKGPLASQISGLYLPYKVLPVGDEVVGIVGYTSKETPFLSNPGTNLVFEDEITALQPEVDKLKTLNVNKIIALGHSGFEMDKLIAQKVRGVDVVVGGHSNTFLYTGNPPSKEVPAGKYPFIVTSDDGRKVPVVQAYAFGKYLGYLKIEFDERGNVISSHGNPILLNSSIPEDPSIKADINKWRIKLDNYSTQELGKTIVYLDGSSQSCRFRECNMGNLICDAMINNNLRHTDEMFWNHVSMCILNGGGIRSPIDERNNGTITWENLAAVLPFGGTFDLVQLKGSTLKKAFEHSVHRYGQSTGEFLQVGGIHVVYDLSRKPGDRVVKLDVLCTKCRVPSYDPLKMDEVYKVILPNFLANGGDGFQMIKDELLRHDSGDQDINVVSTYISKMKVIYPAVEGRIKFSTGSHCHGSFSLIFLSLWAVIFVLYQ

CD38 = molecular target: T2, CD38 (Homo sapiens, UniProt P28907); experiment: CD38 assay; type: biochemical
T2 sequence (P28907 43-300 limits assumed): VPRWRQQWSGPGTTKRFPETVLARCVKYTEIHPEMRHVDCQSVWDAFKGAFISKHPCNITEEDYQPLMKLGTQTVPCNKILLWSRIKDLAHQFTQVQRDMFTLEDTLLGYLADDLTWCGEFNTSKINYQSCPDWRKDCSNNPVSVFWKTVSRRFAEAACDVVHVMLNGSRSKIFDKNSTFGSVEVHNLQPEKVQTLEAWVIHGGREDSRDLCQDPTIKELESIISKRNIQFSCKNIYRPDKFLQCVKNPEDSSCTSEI
In short: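 Either CD38 (5 ng) or NPP5 (250 ng) was mixed with 50 µM test compound and 100 µM NAD+ as substrate. For CD38 the reaction buffer was 10 mM HEPES, pH 7.4.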

[2] = patients, peroral; cited from earlier work
[3] = cited from earlier work; remark: listed apart in the source
TNBC (MDA-MB-231) cells = experiment: Extracellular eATP hydrolysis on live TNBC cells; type: cell-based, human; details: 1, 10, 100 µM, significant at 10 µM, 20 µM eATP
NPP1 = molecular target: T3, NPP1 (Homo sapiens, UniProt P22413); experiment: NPP1 assay; type: biochemical
T3 sequence (P22413 98-925 limits assumed): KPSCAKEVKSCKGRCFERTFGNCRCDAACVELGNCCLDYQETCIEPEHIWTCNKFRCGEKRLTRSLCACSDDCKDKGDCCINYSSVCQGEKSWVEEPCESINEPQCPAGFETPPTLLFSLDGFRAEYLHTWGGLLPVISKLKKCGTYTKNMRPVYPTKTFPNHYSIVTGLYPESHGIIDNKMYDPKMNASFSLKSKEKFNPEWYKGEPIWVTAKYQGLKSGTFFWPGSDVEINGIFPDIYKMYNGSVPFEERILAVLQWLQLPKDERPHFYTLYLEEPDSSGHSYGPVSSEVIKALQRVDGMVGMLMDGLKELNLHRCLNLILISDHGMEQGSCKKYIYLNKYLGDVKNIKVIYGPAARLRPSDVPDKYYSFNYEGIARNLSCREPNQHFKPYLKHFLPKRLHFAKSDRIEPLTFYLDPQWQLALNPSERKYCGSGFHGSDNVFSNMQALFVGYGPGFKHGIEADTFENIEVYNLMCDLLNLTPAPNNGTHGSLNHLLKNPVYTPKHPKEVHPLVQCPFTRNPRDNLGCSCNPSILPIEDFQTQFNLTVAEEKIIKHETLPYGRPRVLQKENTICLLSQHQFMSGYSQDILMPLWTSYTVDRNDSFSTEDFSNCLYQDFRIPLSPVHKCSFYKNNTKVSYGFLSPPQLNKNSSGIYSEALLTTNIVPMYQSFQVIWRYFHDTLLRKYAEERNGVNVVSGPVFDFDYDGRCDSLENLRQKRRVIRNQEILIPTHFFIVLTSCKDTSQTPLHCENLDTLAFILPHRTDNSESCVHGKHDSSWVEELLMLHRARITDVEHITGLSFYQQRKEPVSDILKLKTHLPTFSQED
In short: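 Crude soluble NPP1 (800 ng, Sf9-expressed) was incubated with 50 µM test compound, 2% DMSO and 300 µM ATP. Buffer: 10 mM CHES, pH 9.0, 2 mM CaCl2, 1 mM MgCl2; 30 min at 37°C with shaking. The reaction was stopped by 5 min at 90°C, then cooled on ice. Product AMP was quantified by capillary electrophoresis.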

ALK = details: ref 59 60; cited from earlier work
[4] = read-out: % inhibition at 50 µM

IC50 (Membrane-bound CD73): > 50 µM
inhibition at 50 µM (Membrane-bound CD73; [4]): 30%
IC50 (CD38): > 50 µM
inhibition at 50 µM (CD38; [4]): 19%
IC50 (NPP1): > 50 µM
inhibition at 50 µM (NPP1; [4]): 8%
Structure (SMILES): Cc1cc(Nc2ncc(Cl)c(Nc3ccccc3S(=O)(=O)C(C)C)n2)c(OC(C)C)cc1C1CCNCC1 [ceritinib, Ceritinib]
formation of eAMP from eATP by PBMCs (human PBMCs): completely blocked
metabolic stability [1]: metabolically highly stable
maximum plasma levels [2]: up to 1.4 µM
average concentration in tumor tissue ([3]; brain tumor patients, after the 10th applied dose, steady state): 36 µM
range of concentration in tumor tissue ([3]; brain tumor patients, after the 10th applied dose): 2 to 139 µM
average concentration in tumor tissue ([3]; brain tumors, steady-state conditions): 36 nmol/g
concentration in tumor tissues in some patients [3]: above 100 µM
inhibition of hydrolysis of eATP added to live cells (TNBC (MDA-MB-231) cells): concentration-dependent inhibition
IC50 value against ALK (ALK): subnanomolar range
